From PubChem
EBV gp42 inh: inhibitors of Epstein-Barr virus glycoprotein 42. Q1HVG2. Fluorescence polarization binding assay, mP read-out. inhibition, % (tested at 21.74 µM). 0.42% of 220,000 active; in the data active means inhibition above about 50%
MCL1 BIM primary: disrupts human MCL1 binding to BIM-BH3 peptide | GST-MCL1 / FITC-Bim-BH3 fluorescence polarization | inhibition, % at 10.9 µM | 0.68% of 320,000 active | AID 2057;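 active means inhibition above the mean inhibition of all tested compounds plus 3 SD, set per campaign, cut at about 40% in these data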;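 further: 0% = DMSO wells and 100% = unlabeled Bim-BH3 peptide control; higher means more loss of mP so more displacement of Bim peptide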
Target sequence (Q07820 whole entry, looked up): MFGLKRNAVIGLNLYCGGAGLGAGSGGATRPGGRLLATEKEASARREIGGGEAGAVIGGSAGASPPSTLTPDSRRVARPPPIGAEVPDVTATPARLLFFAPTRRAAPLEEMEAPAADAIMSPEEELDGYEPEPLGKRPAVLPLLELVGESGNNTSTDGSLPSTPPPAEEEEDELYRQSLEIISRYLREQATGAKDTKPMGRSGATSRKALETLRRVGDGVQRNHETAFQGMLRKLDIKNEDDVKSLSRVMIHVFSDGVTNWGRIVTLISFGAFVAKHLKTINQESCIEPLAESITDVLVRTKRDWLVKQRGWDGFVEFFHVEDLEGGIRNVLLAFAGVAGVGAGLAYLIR
Mcl1-Bid inh: disrupts binding of human Mcl-1 to Bid peptide | TR-FRET Mcl-1/Bid-Dy647 peptide binding, 1536-well | inhibition, % at 21.7 µM | 0.97% of 220,000 active | AID 1021;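 active means compounds that cut the binding signal by more than half at the single screening dose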;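 further: His-tagged Mcl-1 with europium anti-His antibody binding Bid BH3 peptide; 0% = Mcl-1 plus peptide wells and 100% = peptide-only wells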
RBBP9 inh: inhibitors of human serine hydrolase RBBP9 | inhibition, % at 7.94 µM | recombinant RBBP9, FP-Rh probe fluorescence polarization | O75884 | 0.2% of 220,000 active | AID 1515;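 active means inhibition above the campaign mean of all tested compounds plus 3 SD, cut at about 14% in these data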;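 further: plate controls were DMSO wells with RBBP9 for no effect and wells lacking RBBP9 protein for full effect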
Target sequence (O75884 whole entry, looked up): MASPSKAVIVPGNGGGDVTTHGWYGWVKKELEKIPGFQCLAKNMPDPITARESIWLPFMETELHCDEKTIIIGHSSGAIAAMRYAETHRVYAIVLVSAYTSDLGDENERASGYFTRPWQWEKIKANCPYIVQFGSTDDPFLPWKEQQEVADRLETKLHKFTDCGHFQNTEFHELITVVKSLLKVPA
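Controls: DMSO-treated enzyme wells and wells lacking RBBP9 | Material: RBBP9 protein | Technique: Fluorescence polarization | Replication: Single well per compound, no replicates | Buffer or medium: Tris-NaCl-Pluronic buffer, pH 8.0 | Timing: 30 min compound preincubation, 45 min probe labeling, 25 °C | Read-out basis: Percent inhibition from mP, scaled between DMSO and no-protein wells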
Mcl1 Noxa PPI: Mcl-1/Noxa interaction inhibition; Q07820; TR-FRET Mcl-1/Noxa peptide binding, 2 h; 1.5% of 220,000 active; inhibition, % at 21.7 µM;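 active means compounds that cut the protein-peptide binding signal by more than 50% relative to plate controls in a single-dose test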;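 further: His-tagged Mcl-1 with rhodamine Noxa BH3 peptide and terbium anti-His antibody; 0% = Mcl-1 plus Noxa peptide wells and 100% = peptide-only wells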
Bim-Mcl-1: human Bim-Mcl-1 interaction inhibition; Bead-based flow cytometry, Bim peptide-Mcl-1 binding; inhibition, % at 10 µM; 0.1% of 190,000 active; AID 1009; in the data active means inhibition above about 40%;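 further: 0% = no compound tracer wells and 100% = peptide blocker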
An asterisk follows results filed as active; nt = not tested or not shown. Rows were chosen to be rich in hits. Some 2.2% of all compounds tested hit in one or more screens of this group.

SMILES | EBV gp42 inh | MCL1 BIM primary | Mcl1-Bid inh | RBBP9 inh | Mcl1 Noxa PPI | Bim-Mcl-1
COc1cc(/C=C2\SC(=O)N(c3cccc(Cl)c3)C2=O)cc([N+](=O)[O-])c1O | 87* | nt | 73* | -1 | 66* | 3
Cc1nnc(N2C(=O)C(O)=C(C(=O)c3ccco3)C2c2ccc(C(C)(C)C)cc2)s1 (configuration not stated) | 40 | 31 | -19 | -4 | 3 | 0
CCOc1ccc(/C=N/NC(=O)c2cc(-c3ccco3)nc3ccccc23)cc1 | 2 | -2 | -19 | -14 | 45 | 0
Cc1ccc(O)c(N=Cc2cc(Cc3ccccc3)cc([N+](=O)[O-])c2O)c1 | 9 | nt | -89 | -9 | 56* | -1
O=[N+]([O-])c1ccc2c(c1)ncn2-c1ccccc1 | -2 | 14 | 82* | -3 | -16 | -1
O=c1[nH][nH]c2c(N=Cc3ccccc3O)ccc(F)c12 | 12 | nt | -157 | 4 | 95* | nt
COCC(=O)N1CCC(Oc2ccc(C(=O)NC(C)c3csc(C)n3)cc2)CC1 (configuration not stated) | nt | -1 | nt | nt | nt | nt
O=C(NCc1nc2ccccc2[nH]1)C1=C[C@@H](c2ccc(C(F)(F)F)cc2)C[C@@H](OCc2ccc(CO)cc2)O1 | nt | -4 | nt | nt | nt | nt
O=C(O)c1ccc(COc2ccccc2/C=C2\NC(=O)N(Cc3ccc(F)cc3)C2=O)cc1 | 11 | 3 | -14 | -10 | 26 | 0
CC(C)Oc1ccc(-c2nn(-c3ccccc3)cc2/C=c2\sc3ncnn3c2=O)cc1 | 75* | 1 | -12 | -1 | 1 | 0
O=C(CSc1ccsc1[N+](=O)[O-])Nc1cc(F)ccc1F | 91* | nt | -11 | -9 | 104* | -4
CCc1cc(=O)oc2cc3occ(-c4ccc(OC)c(F)c4)c3cc12 | 1 | -31 | 67* | -4 | 1 | -25
Cc1cc(C)cc(OCC(=O)Nc2ccc(N3CCCC3)cc2)c1 | -15 | 12 | 5 | -2 | 67* | 9
O=[N+]([O-])c1cccc(C=Nc2cccc3ccccc23)c1O | nt | 2 | nt | nt | nt | nt
CC1=CC(=C2C(=O)c3ccccc3C2=O)C=C(C)N1Cc1ccco1 | 2 | 14 | -18 | 1 | 64* | 4
COc1ccc(Cc2noc(CN(C)CC3(N4CCOCC4)CCCCC3)n2)cc1OC | -9 | -7 | -28 | -5 | 4 | -6
COc1cccc(C2C(C(=O)c3ccc(C)o3)=C(O)C(=O)N2c2cc(C)on2)c1 (configuration not stated) | nt | -7 | nt | nt | nt | nt
C=CCSc1nc2c(sc3nc(C)cc(C)c32)c(=O)[nH]1 | -14 | 13 | -5 | -7 | 57* | 1
C#CCOCCOCCOCCNc1nc(N2CCN(C(=O)[C@H](Cc3cc4ccccc4[nH]3)n3cc([C@@H](N)C(C)CC)nn3)CC2)nc(N2CCN(C(=O)[C@H](CCCCN)n3cc([C@@H](N)CC(C)C)nn3)CC2)n1 (some centres not stated) | -15 | -6 | 78* | 0 | 40 | 0
Cc1ccc(S(=O)(=O)NCCN2CCOCC2)s1 | nt | -1 | nt | nt | nt | nt
O=C(Nc1ccc(Cl)c(Cl)c1)Nc1ccc([N+](=O)[O-])cn1 | -9 | 5 | 36 | -7 | 53* | nt
O=c1[nH]c(CSc2ncnc3sc(-c4ccccc4)cc23)nc2ccccc12 | -13 | -7 | 61* | 0 | 19 | nt
Nc1ccc(S(=O)(=O)Nc2nccc(/C=C/c3cccc(Br)c3)n2)cc1 | nt | -2 | nt | nt | nt | nt
CCOC(=O)C1(Cc2ccccc2C)CCCN(C(=O)c2ccc(OC)o2)C1 (configuration not stated) | nt | -3 | nt | nt | nt | nt
CC(C)CC(=O)Nc1nnc(S(=O)(=O)N(C)Cc2ccco2)s1 | nt | 6 | nt | nt | nt | nt
SMILES | EBV gp42 inh | MCL1 BIM primary | Mcl1-Bid inh | RBBP9 inh | Mcl1 Noxa PPI | Bim-Mcl-1
Cc1ccc(-n2[nH]c(C)c(C=Nc3ccc4[nH]c(=O)[nH]c4c3)c2=O)cc1 | 24 | 28 | 10 | 5 | 62* | 2
CCN(CC)CCOc1cc2c(nn1)Oc1ccccc1N2C | -4 | 11 | 54* | 3 | 37 | 4
CCN(CC)C1CCN(C(=O)c2ccc(OC3CCN(Cc4ccccn4)CC3)cc2)C1 (configuration not stated) | nt | -7 | nt | nt | nt | nt
COc1cccc(CNS(=O)(=O)c2ccc3c(c2)N(C)CCO3)c1 | nt | 3 | nt | nt | nt | nt
CCn1c(CCNC(=O)c2ccc(OC)cc2)nnc1SCc1ccc(Cl)c(Cl)c1 | -24 | 8 | -10 | -7 | 20 | 0
C/C(=N\NC(=O)c1cc(O)ccc1O)c1cccc(NC(=O)c2cccc(Cl)c2)c1 | nt | 38 | nt | nt | nt | nt
CCOC(=O)c1sc(NC(=O)Nc2ccc(Cl)cc2)cc1C | -12 | -5 | 7 | 9 | 100* | 2
Cc1ccc(C(=O)NNc2c3ccccc3nc3ccccc23)cc1 | 9 | 17 | 12 | 2 | 81* | nt
COc1ccc(Nc2cccc3ccccc23)cc1 | nt | 17 | nt | nt | nt | nt
CC1CN(CC(=O)Nc2ccc(S(N)(=O)=O)cc2)CC(C)O1 (configuration not stated) | nt | -1 | nt | nt | nt | nt
N#Cc1ccc(CC(C(=O)O)N2Cc3ccccc3C2=O)cc1 (configuration not stated) | nt | 2 | nt | nt | nt | nt
Cn1cc(C(=O)NC2CCCCC2)c(=O)c2cc(S(=O)(=O)N3CCOCC3)ccc21 | nt | 0 | nt | nt | nt | nt
COc1ccc(CCNC(=O)COc2nsnc2N2CCOCC2)cc1OC | 82* | -1 | -24 | -8 | 5 | -5
Cc1nn(Cc2ccccc2)c(C)c1NC(=O)CSc1nc2c(c(C(F)(F)F)n1)CCc1ccccc1-2 | -10 | -8 | 64* | -1 | -15 | 3
c1ccc2[nH]c(CN3CCOCC3)nc2c1 | 8 | 0 | 98* | -8 | 12 | 0
CCn1c(SCc2ccc(C(=O)Nc3nccs3)cc2)nnc1-c1ccc(N)cc1 | 53* | 6 | -1 | 1 | 5 | 2
O=C1CC(NS(=O)(=O)c2ccc(F)cc2)CN1c1ccc2c(c1)OCCO2 (configuration not stated) | nt | 2 | nt | nt | nt | nt
COC(=O)c1ccc(OCC(=O)c2cccc(OC)c2)cc1 | -4 | 7 | 0 | -8 | 9 | -2
COc1ccccc1NC(=O)CSc1n[nH]c(Cc2ccccc2)n1 | nt | 0 | nt | nt | nt | nt
Cc1cc(C)c(S(=O)(=O)/N=C2/C=C(Sc3ncn[nH]3)C(=O)c3ccccc32)cc1C | -36 | 29 | 72* | 8 | 100* | 1
Oc1ccc2ccccc2c1C1Nc2cccc3cccc(c23)N1 | -7 | 13 | 20 | 5 | 51* | 1
CCN(CC)CCOC(=O)c1ccc(N/C=C(/C#N)c2nc(-c3ccc4c(c3)OCO4)cs2)cc1 | -83 | 10 | 63* | -5 | 69* | nt
COC(=O)/C=C(\C)N=Nc1c(O)[nH]c2ccccc12 | 5 | 0 | 34 | 1 | 52* | nt
Cc1csc(NC(=O)c2cc(C)nc3ccccc23)n1 | -12 | -4 | -2 | -12 | 24 | 0
CCOC(=O)/C(C#N)=C/c1cc2ccccc2nc1N1CCCCC1 | 60* | -3 | -1 | -10 | -12 | 3
